Results on one compound are retold here after publication PMC8458982 (The Journal of Biological Chemistry, 2021).

Where “and” joins values, the source holds several entries; their conditions need not be identical. Identical values can stand only once.

One assay deals with T1, mouse TRPC6 (mTRPC6-WT) (Mus musculus, UniProt Q61143).
T1 sequence (Q61143 1-930): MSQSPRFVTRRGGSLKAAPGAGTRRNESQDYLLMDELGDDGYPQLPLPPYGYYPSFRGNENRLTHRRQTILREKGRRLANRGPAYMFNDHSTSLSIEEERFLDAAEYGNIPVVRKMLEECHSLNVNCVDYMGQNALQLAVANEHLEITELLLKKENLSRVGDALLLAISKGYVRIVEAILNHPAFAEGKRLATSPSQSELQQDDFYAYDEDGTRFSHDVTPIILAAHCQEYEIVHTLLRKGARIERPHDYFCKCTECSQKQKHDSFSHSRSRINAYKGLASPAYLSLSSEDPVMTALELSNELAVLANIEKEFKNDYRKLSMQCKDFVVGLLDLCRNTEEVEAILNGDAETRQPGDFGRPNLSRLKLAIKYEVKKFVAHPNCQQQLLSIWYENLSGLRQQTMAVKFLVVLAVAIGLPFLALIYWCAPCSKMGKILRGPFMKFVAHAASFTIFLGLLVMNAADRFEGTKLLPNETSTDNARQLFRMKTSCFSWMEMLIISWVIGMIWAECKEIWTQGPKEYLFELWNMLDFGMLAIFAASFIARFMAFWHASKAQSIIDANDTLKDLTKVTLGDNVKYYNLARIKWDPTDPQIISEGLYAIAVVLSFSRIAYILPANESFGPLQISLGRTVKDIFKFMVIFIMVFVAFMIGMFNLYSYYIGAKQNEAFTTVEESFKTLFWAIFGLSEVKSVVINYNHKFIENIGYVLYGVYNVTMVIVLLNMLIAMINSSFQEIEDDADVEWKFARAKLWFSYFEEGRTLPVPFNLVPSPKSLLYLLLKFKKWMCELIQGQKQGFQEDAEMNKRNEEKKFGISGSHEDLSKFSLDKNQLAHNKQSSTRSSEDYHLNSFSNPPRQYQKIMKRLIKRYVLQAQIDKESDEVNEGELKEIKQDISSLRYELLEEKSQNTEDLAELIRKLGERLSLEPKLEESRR
As to the kind of experiment: whole-cell patch-clamp, mTRPC6-WT expressed in HEK293 cells. It is filed as cell-based. Summed up: (§1)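 Transiently transfected HEK293 cells expressing mouse or human TRPC6 WT, or sequence-verified mouse point mutants, recorded 24–48 h post-transfection. Conventional whole-cell clamp at −60 mV and 23 °C, gap-free; test compound applied by Y-tube. Pipette: CsCl/HEPES/BAPTA, 400 nM free Ca2+, pH 7.2. Bath: NaCl-based, 2 mM CaCl2, pH 7.4. EC50 from Hill fit of concentration–current data. Mutant screen used current ratios (10/5 μM or 3/1 μM). At least 3 transfection batches.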
(Patch clamp records ionic current or voltage across a cell membrane.)

In another assay the target is mTRPC6 mutant ^mY704W (Mus musculus, UniProt Q61143, Y704W). As to the kind of experiment: whole-cell patch-clamp, mTRPC6 mutant Y704W. It is filed as cell-based. Put shortly:
as §1

For another assay, the system named is mTRPC6 mutant ^mR463K. As to the kind of experiment: whole-cell patch-clamp, mTRPC6 mutant R463K. It is filed as cell-based, mouse. As to conditions: ^mR463K (S1 pocket). Put shortly:
as §1

The next assay deals with mTRPC6 mutant ^mL684V (Mus musculus, UniProt Q61143, L684V). The experiment in a line: whole-cell patch-clamp, mTRPC6 mutant L684V. It is filed as cell-based. The following applies: ^mL684V (S3 pocket). Put shortly: as §1
mTRPC6 mutant ^mL684V, sequence (Q61143 whole entry L684V): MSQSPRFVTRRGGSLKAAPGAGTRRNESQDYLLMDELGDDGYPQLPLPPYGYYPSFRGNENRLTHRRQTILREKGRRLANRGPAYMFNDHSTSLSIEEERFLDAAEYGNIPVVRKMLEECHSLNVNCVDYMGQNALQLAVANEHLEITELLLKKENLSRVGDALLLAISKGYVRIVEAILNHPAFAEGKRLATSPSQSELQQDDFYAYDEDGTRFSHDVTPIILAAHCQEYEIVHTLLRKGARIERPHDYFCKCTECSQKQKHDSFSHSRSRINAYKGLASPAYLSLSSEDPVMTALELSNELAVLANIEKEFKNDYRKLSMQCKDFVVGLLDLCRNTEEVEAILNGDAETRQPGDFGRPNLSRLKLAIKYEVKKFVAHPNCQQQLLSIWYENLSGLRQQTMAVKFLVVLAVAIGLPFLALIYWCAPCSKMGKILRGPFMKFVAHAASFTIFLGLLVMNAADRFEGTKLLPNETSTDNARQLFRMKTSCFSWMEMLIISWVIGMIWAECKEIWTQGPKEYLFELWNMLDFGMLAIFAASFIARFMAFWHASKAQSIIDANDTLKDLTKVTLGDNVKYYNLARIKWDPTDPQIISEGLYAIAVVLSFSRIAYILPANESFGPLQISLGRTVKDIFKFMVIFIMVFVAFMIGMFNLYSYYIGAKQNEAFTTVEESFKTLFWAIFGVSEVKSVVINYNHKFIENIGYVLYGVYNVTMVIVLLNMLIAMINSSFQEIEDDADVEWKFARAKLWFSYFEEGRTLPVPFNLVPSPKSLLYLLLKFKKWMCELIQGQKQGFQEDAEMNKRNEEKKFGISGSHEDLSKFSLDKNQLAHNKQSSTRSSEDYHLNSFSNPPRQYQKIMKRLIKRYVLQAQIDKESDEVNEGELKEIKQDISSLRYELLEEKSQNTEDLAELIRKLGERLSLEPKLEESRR
A further assay deals with mTRPC6 mutant ^mW679F (Mus musculus, UniProt Q61143, W679F). The experiment in a line: whole-cell patch-clamp, mTRPC6 mutant W679F. It is filed as cell-based. The following applies: saturated agonist. Put shortly:
as §1

Another assay addresses mTRPC6 mutant ^mN701A (Mus musculus, UniProt Q61143, N701A). As to the kind of experiment: whole-cell patch-clamp, mTRPC6 mutant N701A. It is filed as cell-based. As to conditions: saturated agonist. Put shortly: as §1

mTRPC6 mutant ^mY704W, sequence (Q61143 whole entry Y704W): as the sequence (Q61143 whole entry L684V) above, with V684L, Y704W counted along it
mTRPC6 mutant ^mN701A, sequence (Q61143 whole entry N701A): as the sequence (Q61143 whole entry L684V) above, with V684L, N701A counted along it
mTRPC6 mutant ^mW679F, sequence (Q61143 whole entry W679F): as the sequence (Q61143 whole entry L684V) above, with W679F, V684L counted along it

By EC50 is commonly meant the concentration needed to bring the measured effect to its halfway point. A high value points to weaker potency. Consider `CCOC(=O)N1CCC(c2cc(O)n3nc(C)c(-c4ccc(F)cc4)c3n2)CC1` [M085, Ethyl 4-(3-(4-fluorophenyl)-7-hydroxy-2-methylpyrazolo[1,5-a]pyrimidin-5-yl)piperidine-1-carboxylate], for which the EC50 on mouse TRPC6 (mTRPC6-WT) (EC50 of channel activation, mTRPC6-WT, whole-cell, −60 mV, Hill fit) was ~5 µM and 3.8 µM; on mTRPC6 mutant ^mY704W, 26.7 ± 4.04 µM. Also, the entries for the “ratio of M085 activation current I10 μM/I5 μM” value at mouse TRPC6 (mTRPC6-WT) (mTRPC6-WT) and in the assay with mTRPC6 mutant ^mR463K were 1.65 ± 0.21 and 1.54 ± 0.17, respectively. In addition, the “Imax (maximal current density)” value at mouse TRPC6 (mTRPC6-WT) (mTRPC6-WT, 30 μM M085 (saturated)) came to 75.11 ± 14.20 pA/pF; on mTRPC6 mutant ^mY704W (^mY704W, 100 μM agonist) it was 3.27 ± 1.12 pA/pF. On mouse TRPC6 (mTRPC6-WT) (mTRPC6-WT, DTNB covalent modification), the “effect of DTNB on agonist-mediated activation” value is “no effect”. Moreover, the saturation concentration entry on mouse TRPC6 (mTRPC6-WT) (mTRPC6 activation) is “approximately 10 μM”. The agonistic effect entry on mTRPC6 mutant ^mL684V is given as “loss of agonistic effect”. The “agonist-induced current (channel function)” value at mTRPC6 mutant ^mW679F is recorded as “complete loss of function”. Moreover, the agonist-induced current result at mTRPC6 mutant ^mN701A was “disappearance”.
